Publication PMC3880595 (Journal of medicinal chemistry, 2013)
Like-named read-outs stand apart in the source and are kept apart here. Positions of bridges follow the written chain, without caps; N, C: chain ends. Non-standard residues stand in square brackets, D forms with d. Residues, ends and D or L forms follow the SMILES beside them. Nle = CCCC[C@H](N)C(=O)O

What was measured:
MC1 receptor [1] = molecular target: T1, MC1 receptor (Mus musculus, UniProt Q01727); experiment: In vitro competitive binding assay against ^125I-; design: species or system murine
Outline: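 B16/F1 cells seeded at 2.5 × 10^5/well, grown overnight at 37 °C, then washed with binding medium (MEM, 25 mM HEPES pH 7.4, 0.2% BSA, 0.3 mM 1,10-phenanthroline). Incubated 2 h at 25 °C with ~30,000 cpm 125I-(Tyr2)-NDP-MSH plus test peptide at 10^-13 to 10^-6 M. Rinsed twice with ice-cold 0.2% BSA/0.01 M PBS (pH 7.4), lysed 5 min in 1 M NaOH, gamma-counted. Run in triplicate.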

RP-HPLC capacity factor = format: physicochemical; settings: chromatographic, Grace Vydac C-18, 20-min gradient of 16-26% acetonitrile in 20 mM HCl, 1 mL/min
MC1 receptor [2] = molecular target: T1, MC1 receptor; settings: read-out: MC1 receptor binding affinity; B16/F1 cells; cited from earlier work

T1 sequence (Q01727 whole entry): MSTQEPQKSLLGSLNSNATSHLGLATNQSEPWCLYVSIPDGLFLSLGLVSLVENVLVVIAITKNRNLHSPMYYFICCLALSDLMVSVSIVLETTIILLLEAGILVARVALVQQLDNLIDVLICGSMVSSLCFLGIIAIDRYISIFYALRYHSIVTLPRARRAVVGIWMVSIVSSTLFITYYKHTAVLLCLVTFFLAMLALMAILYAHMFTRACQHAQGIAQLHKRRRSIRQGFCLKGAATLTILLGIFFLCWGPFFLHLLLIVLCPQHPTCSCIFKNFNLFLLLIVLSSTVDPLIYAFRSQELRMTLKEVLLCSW

Row | IC50 (MC1 receptor [1]) | Capacity factor (k') (RP-HPLC capacity factor) | Molecule | IC50 (MC1 receptor [2])
1 | 0.82 ± 0.06 nM | 3.77 | CC(C)[C@H](NC(=O)[C@@H]1CCCN1C(=O)[C@H](CCCNC(=N)N)NC(=O)[C@H](CS)NC(=O)[C@H](Cc1c[nH]c2ccccc12)NC(=O)[C@H](CCCNC(=N)N)NC(=O)[C@@H](Cc1ccccc1)NC(=O)[C@H](Cc1c[nH]cn1)NC(=O)[C@H](CCC(=O)O)NC(=O)[C@H](CS)NC(=O)[C@H](CS)NC(=O)[C@H](CCCCN)NC(=O)[C@@H]1CC(=O)N[C@@H](CCCNC(=N)N)C(=O)N[C@@H](Cc2ccccc2)C(=O)N[C@@H](CC(=O)O)C(=O)N[C@H](Cc2ccc(O)cc2)C(=O)N1)C(N)=O [RFD-Lys-(Arg^11)CCMSH] (RFD[dY]DKCCEH[dF]RWCRPV-NH2; lactam N-5) | 
2 |  |  | RGD-Lys-(Arg^11)CCMSH: cyclic RGD motif {Arg-Gly-Asp-DTyr-Asp} attached to [Cys^3,4,10, D-Phe^7, Arg^11]α-MSH3-13 peptide via a lysine linker (RGDYDKCCEHFRWCRPV; lactam cycle c[Arg1-Gly-Asp-dTyr-Asp5]; (Arg1 alpha-amine to Asp5 side-chain carboxyl); D-Tyr4; D-Phe11; C-terminal amide; Lys6 linker) | 2.1 nM
3 | 2.99 ± 0.26 nM | 4.36 | CCCC[C@@H]1NC(=O)[C@H](CCCNC(=N)N)NC(=O)C[C@@H](C(=O)N[C@@H](CCCCN)C(=O)N[C@@H](CS)C(=O)N[C@@H](CS)C(=O)N[C@@H](CCC(=O)O)C(=O)N[C@@H](Cc2c[nH]cn2)C(=O)N[C@H](Cc2ccccc2)C(=O)N[C@@H](CCCNC(=N)N)C(=O)N[C@@H](Cc2c[nH]c3ccccc23)C(=O)N[C@@H](CS)C(=O)N[C@@H](CCCNC(=N)N)C(=O)N2CCC[C@H]2C(=O)N[C@H](C(N)=O)C(C)C)NC(=O)[C@@H](Cc2ccc(O)cc2)NC(=O)[C@H](CC(=O)O)NC1=O [RNleD-Lys-(Arg^11)CCMSH] (R[Nle]D[dY]DKCCEH[dF]RWCRPV-NH2; lactam N-5) | 
4 | 1.35 ± 0.08 nM |  | CC(C)[C@H](NC(=O)[C@@H]1CCCN1C(=O)[C@H](CCCNC(=N)N)NC(=O)[C@H](CS)NC(=O)[C@H](Cc1c[nH]c2ccccc12)NC(=O)[C@H](CCCNC(=N)N)NC(=O)[C@@H](Cc1ccccc1)NC(=O)[C@H](Cc1c[nH]cn1)NC(=O)[C@H](CCC(=O)O)NC(=O)[C@H](CS)NC(=O)[C@H](CS)NC(=O)[C@H](CCCCN)NC(=O)[C@@H]1CC(=O)N[C@@H](CCCNC(=N)N)C(=O)N[C@H](Cc2ccccc2)C(=O)N[C@@H](CC(=O)O)C(=O)N[C@H](Cc2ccc(O)cc2)C(=O)N1)C(N)=O [RfD-Lys-(Arg^11)CCMSH] (R[dF]D[dY]DKCCEH[dF]RWCRPV-NH2; lactam N-5) | 
5 | 1.3 ± 0.36 nM | 2.19 | CC(C)[C@H](NC(=O)[C@@H]1CCCN1C(=O)[C@H](CCCNC(=N)N)NC(=O)[C@H](CS)NC(=O)[C@H](Cc1c[nH]c2ccccc12)NC(=O)[C@H](CCCNC(=N)N)NC(=O)[C@@H](Cc1ccccc1)NC(=O)[C@H](Cc1c[nH]cn1)NC(=O)[C@H](CCC(=O)O)NC(=O)[C@H](CS)NC(=O)[C@H](CS)NC(=O)[C@H](CCCCN)NC(=O)[C@@H]1CC(=O)N[C@@H](CCCNC(=N)N)C(=O)N[C@@H](CO)C(=O)N[C@@H](CC(=O)O)C(=O)N[C@H](Cc2ccc(O)cc2)C(=O)N1)C(N)=O [RSD-Lys-(Arg^11)CCMSH, c[Arg-Ser-Asp-DTyr-Asp]-Lys-Cys-Cys-Glu-His-DPhe-Arg-Trp-Cys-Arg-Pro-Val-NH2] (RSD[dY]DKCCEH[dF]RWCRPV-NH2; lactam N-5) | 
